The list is not random: actives were taken first. Their share in the collection is about 2.9%.
OX1R antag-1: blocks the human orexin 1 receptor; O43613; inhibition, % at 5 µM; CHO/OX1R cells, Fluo-8 calcium fluorescence, orexin A; 0.43% of 330,000 active;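 active = inhibition above its plate's threshold, mean inhibition of all tested compounds on the plate plus 3 SD, cut at about 37% in these data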
Target sequence (O43613 whole entry, looked up): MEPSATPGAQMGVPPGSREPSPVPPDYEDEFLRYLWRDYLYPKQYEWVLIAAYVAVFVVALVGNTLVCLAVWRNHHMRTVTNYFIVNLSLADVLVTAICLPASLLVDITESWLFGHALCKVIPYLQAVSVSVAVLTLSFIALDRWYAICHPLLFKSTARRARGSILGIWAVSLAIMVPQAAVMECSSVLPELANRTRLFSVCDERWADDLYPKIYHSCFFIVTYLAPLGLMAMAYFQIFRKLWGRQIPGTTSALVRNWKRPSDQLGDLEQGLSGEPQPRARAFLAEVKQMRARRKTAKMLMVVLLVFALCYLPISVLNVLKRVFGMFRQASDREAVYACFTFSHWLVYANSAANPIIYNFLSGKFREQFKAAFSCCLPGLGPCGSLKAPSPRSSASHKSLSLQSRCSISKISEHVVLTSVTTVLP
CHO-K1 Ca PAM: nonselective activator or artifact in parental CHO-K1 calcium assay | ATP EC20, Fluo-8 calcium fluorescence; 0% at ATP EC20, 100% at ATP max | AID 602247 | activation, % at 3 µM | 0.02% of 360,000 active;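 active = activation above the run cutoff, the mean activation of all test compounds plus 3 SD, cut at about 40% in these data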;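 note: peak over basal fluorescence ratio in a 140 s read after ATP addition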
CHO parental Ca: counter-screen for OX1R antagonists: effect in parental CHO cells; parental CHO-K1, ATP-induced calcium, Fluo-8 fluorescence; inhibition, % at 5.6 µM; 0.63% of 330,000 active; AID 463079;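 active = inhibition above that plate's mean sample inhibition plus 3 SD, cut at about 26% in these data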
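Test system: untransfected parental CHO cell line. Compound: one dose, 5.6 µM nominal. Detection: intracellular calcium via Fluo-8 no-wash fluorescent dye. Measure: % inhibition. Benchmarks: ATP-challenged DMSO wells low, unchallenged DMSO wells high.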
OX1R antag-2: antagonists of human orexin 1 receptor (OX1R); O43613; OX1R-expressing cells, FRET antagonist read-out; inhibition, % at 6.6 µM; 1.8% of 330,000 active; in the data active = inhibition mostly above about 38%, no sharp cut-off; inactive = mostly below about 40%
CHO-K1 Ca ag: counter-screen for M1 agonists: effect in parental CHO-K1 cells; Fluo-8 calcium fluorescence; scaled to maximal ATP response, vehicle zero; activation, % at 3 µM; 0.48% of 360,000 active; in the data active = activation above about 15%;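 note: untransfected CHO-K1 host cells lacking M1 receptor as counterscreen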
CHO-K1 Ca antag: M1 antagonist counterscreen hit in parental CHO-K1 cells; ATP-induced calcium, Fluo-8 fluorescence; inhibition, % at 3 µM; 0.6% of 360,000 active; AID 602250;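 active = inhibition above a per-plate cutoff, the plate's mean sample inhibition plus 3 SD, cut at about 24% in these data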
A number is an active result; - = inactive; . = no result shown; + = active, no number.

SMILES	OX1R antag-1	CHO-K1 Ca PAM	CHO parental Ca	OX1R antag-2	CHO-K1 Ca ag	CHO-K1 Ca antag
Cc1cccc(OCC(=O)OC(C)C(=O)Nc2ccc(S(=O)(=O)N3CCCCC3)cc2)c1 (stereo unspecified)	-	-	-	-	-	-
COc1ccc(C(=O)COC(=O)CCN2C(=O)C3C4CCC(C4)C3C2=O)cc1 (stereo unspecified)	-	-	-	-	-	24
O=C(CN1CCN(C(=O)c2ccco2)CC1)Nc1ccc(Br)cc1	-	-	-	-	-	-
CC(Sc1nncs1)C(=O)Nc1ccc2c(c1)OCCO2 (stereo unspecified)	-	-	-	-	-	24.9
COc1ccc(CCN2CC(C(=O)NCCN3CCCC3=O)CCC2=O)cc1 (stereo unspecified)	-	-	-	-	-	-
Cc1cc(/C=C2/C(=O)N(C)C(=S)N2C)ccc1N1CCCC1	65	-	42	-	-	-
CC(C)C(c1nnnn1C(C)(C)C)N1CCC(Cc2ccccc2)CC1 (stereo unspecified)	-	-	42	-	-	-
Nc1nonc1-n1nnc(C(=O)N/N=C/c2cccs2)c1-c1ccc2c(c1)OCO2	-	-	-	-	42	-
Cc1cc(C)c2c(=O)[nH]c(SCC(=O)N3CCOCC3)nc2n1	-	-	-	-	17	-
CN(C)S(=O)(=O)c1ccc(NC(=O)CSc2nc3ccccc3n2-c2ccccc2)cc1	-	-	-	-	-	-
CC(=O)c1cccc(NC(=O)c2ccc([N+](=O)[O-])o2)c1	-	-	-	56.9	-	-
NNC(=O)c1[nH]c2ccc([N+](=O)[O-])cc2c1-c1ccccc1	-	-	-	-	-	-
CCN(CC)S(=O)(=O)c1cc(NC(=O)c2ccc(Br)s2)ccc1C	-	-	-	-	-	36
CC(Sc1nc2ccccc2c(=O)n1CC1CCCO1)C(=O)N(C)c1ccccc1 (stereo unspecified)	-	-	-	32	-	-
CCOCCCn1c(C)nc2c(c1=O)c1nc3ccccc3nc1n2-c1ccc(C)cc1	-	-	-	-	-	-
COc1ccc(-c2ccnc3cc(C(=O)O)nn23)cc1	-	-	-	56.8	-	-
C=CCn1c(=O)[nH]c2nc3cc(N=CN(C)C)c(C)cc3nc2c1=O	-	-	-	73.2	-	-
COc1ccc(-c2cc(NC(C)=O)c3ncc(-c4ccccc4)n3c2)cc1OC	.	-	.	.	-	29
Cc1ccccc1NC(=O)CCS(=O)(=O)c1cccc2nonc12	-	-	-	55	-	-
Cc1cc(C)cc(C(=O)OCC(=O)Nc2cccc(S(=O)(=O)NC3=NCCCCC3)c2)c1	-	-	-	-	-	24
CCCCNc1nc(Cl)nc(Nc2ccc(C)cc2)n1	-	-	-	-	-	-
CN(C(=O)c1ccc(NC(=O)Cc2ccc(NC(=O)C3CCCN(C(=O)C4CCCC4)C3)cc2)cc1)C1CC1 (stereo unspecified)	-	-	-	-	-	-
Cc1cc2nc(-c3nnnn3-c3c(C)cccc3C)c(=O)[nH]c2cc1C	.	-	.	.	-	24
CC(=O)c1c(C)[nH]c(C(=O)OCC(=O)Nc2ccc(Cl)cc2[N+](=O)[O-])c1C	-	-	-	-	-	37
COc1cc(/C=N/NC(=O)c2ccc(CN3C(=O)c4cccc5cccc3c45)cc2)cc(OC)c1O	-	-	-	-	15	-
SMILES	OX1R antag-1	CHO-K1 Ca PAM	CHO parental Ca	OX1R antag-2	CHO-K1 Ca ag	CHO-K1 Ca antag
COc1cc(C2C(C#N)=C(N)N(Nc3ccccc3)C3=C2C(=O)CC(C)(C)C3)ccc1OCc1ccccc1 (stereo unspecified)	-	-	-	-	-	-
CC(=O)Oc1ccc(C)cc1-n1nc2ccccc2n1	-	-	-	-	-	24
CCOc1cccc(C(=O)Nc2cccc(C(=O)NCC(C)C)c2)c1	-	-	-	-	-	-
CC1(C)OC(=O)C=C[C@]2(C)[C@H]3CC[C@@]4(C)[C@H](C(=O)O)OC(=O)[C@H]5O[C@]54[C@]3(C)C(=O)C[C@@H]12	-	-	-	-	-	-
COc1ccccc1OCC(=O)NNC(=O)C1CCN(c2ncnc3sc(C)c(C)c23)CC1	-	-	-	-	-	-
CCCN1CCC(=NNc2ccc(S(=O)(=O)N3CCOCC3)cc2[N+](=O)[O-])CC1	-	-	-	71	-	-
O=C(NCc1ccco1)C1CCN(C(=O)c2ccc(Cl)cc2)CC1	-	-	-	-	-	-
COCCCn1c(=N)c(C(=O)NCc2ccc3c(c2)OCO3)cc2c(=O)n3cccc(C)c3nc21	.	-	.	.	-	-
COc1ccc(-c2cc3c(c4c2ccn4C)C2CCC3C2)cc1F (stereo unspecified)	.	-	.	.	-	24
Cn1ccc2c(-c3ccc(F)cc3)cc3c(c21)C1CCC3C1 (stereo unspecified)	.	-	.	.	-	-
O=C(Nc1ccccc1)c1cc(S(=O)(=O)Nc2cccnc2)ccc1Cl	-	-	-	-	-	-
COc1ccc(NC(=O)CNC(=O)Cn2cnc3sc4c(c3c2=O)CCCC4)cc1OC	-	-	-	-	-	-
CCOC(=O)C1CCCN(S(=O)(=O)c2cc(OCC(=O)NC3CCCCC3)c(C)cc2Cl)C1 (stereo unspecified)	-	-	-	-	-	-
Cc1cc(N2CCCC2)ccc1/C=C1/C(=O)N(C)C(=S)N1C	-	-	-	-	-	-
COc1ccc(CCNC(=O)CCNC(=O)c2ccco2)cc1	-	-	-	-	-	-
Nc1nc(Cl)cc(NCCc2ccc(O)cc2)n1	-	-	-	-	-	-
CCN1C(=O)/C(=C/c2ccc(N3CCCC3)cc2)NC1=S	74	-	62	-	57	49
Cc1nc(SCC(=O)NCC2CCCO2)c2cc(-c3ccccc3)sc2n1 (stereo unspecified)	-	-	-	-	-	-
Cc1ccc2nc3c(cc(C(=O)NCCN4CCOCC4)c(=N)n3CCCN3CCOCC3)c(=O)n2c1	-	-	-	71	-	-
O=C(c1ccc2c3c(cccc13)C(=O)N(O)C2=O)N1CCCCC1	-	-	-	72	-	-
Cc1ccc(Cc2cnc(NC(=O)c3ccco3)s2)cc1	-	-	-	-	-	-
CCOc1ccc(C(CCc2ccccc2)NC(=O)c2ccccc2OC)cc1OCC (stereo unspecified)	47	-	-	-	-	-
Cc1occc(=O)c1OCc1c(F)cccc1Cl	-	-	-	-	16	-
COc1ccc(NC(=O)c2cc3c(Cl)nc4ccccc4c3s2)cc1OC	-	-	-	66	-	-
O=C(NCC1CCCN1S(=O)(=O)c1cccs1)C(=O)Nc1cccc(F)c1 (stereo unspecified)	-	-	-	-	-	-
COC(=O)/C(=C(/F)Sc1cc(C)c(O)c(C)c1)C(F)(F)F	-	-	33	-	-	-
O=C(Nc1ccccc1F)c1ccc(CNS(=O)(=O)c2cccc(C(F)(F)F)c2)cc1	-	-	69.2	-	-	-
COc1cc(C2C(C#N)=C(N)N(Nc3ccccc3)C3=C2C(=O)CC(C)(C)C3)ccc1OCc1cccc(F)c1 (stereo unspecified)	-	-	-	-	-	33
O=c1cc(-c2ccccc2)nc(/C=C/c2ccccc2)[nH]1	-	-	-	-	17	-
Cc1oc2c(c1C(=O)c1ccccc1)C(=O)C(=O)c1ccccc1-2	-	-	-	+	-	-

Bioassay records as filed in PubChem BioAssay.
